Assay results: the RNAGym collection of RNA variant scans (doi:10.1126/science.aae0568)
Fewer inactive variants are shown than the library holds.

B1: tRNA (parent)
chain: GUUCCGUUGGCGUAAUGGUAACGCGUCUCCCUCCUAAGGAGAAGACUGCGGGUUCGAGUCCCGUACGGAACG

Variants of: B1
Assay: yeast fitness relative to wild type (ratio to wild type); higher = fitter; tRNA-Arg(CCU), competitive growth, 37 C, YPD
Method in brief: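 Start and end populations of a pooled competition were compared by 100-nucleotide paired-end sequencing of gene amplicons. The Saccharomyces cerevisiae strains carried tRNA-Arg(CCU) gene variants at the native genomic locus, synthesised with a 3% per-site mutation rate at 69 sites, and competed in YPD at 37°C for 24 hours in six parallel replicates. Darwinian fitness relative to wild type was based on the change in genotype frequencies. Genotypes required ≥ 100 starting reads, and estimates < 0.5 were set to 0.5.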

Variant | yeast fitness
C5A C24G C29G A40C | ≤ 0.5
C5A C24G C62A | ≤ 0.5
C5A C24G G56A C62A | ≤ 0.5
C5A C24G U26A C29G A43U | ≤ 0.5
C5A C24G U26A C29G U32A C49U | ≤ 0.5
C5A C24U | 0.71
C5A C24U A36C | ≤ 0.5
C5A C24U A36C C66U | ≤ 0.5
C5A C24U A43C G58A | ≤ 0.5
C5A C24U C29U C30A A37C A65C | 0.549
C5A C24U C29U C33U C34G A42U G58A | ≤ 0.5
C5A C24U C46A | 0.519
C5A C24U C62A A69C | ≤ 0.5
C5A C24U G25C C30G | ≤ 0.5
C5A C24U G25C C30G G50C G56A A65U | ≤ 0.5
C5A C24U G51A | ≤ 0.5
C5A C24U G67U A69C | 0.517
C5A C24U U35C | ≤ 0.5
C5A C24U U35C C61A | ≤ 0.5
C5A C27A C34G U59C | 0.539
C5A C27A C46A C49A C55A | ≤ 0.5
C5A C27A U28G | 0.617
C5A C27G C31G U59C | ≤ 0.5
C5A C27U | 0.815

Variant | yeast fitness
C5A C27U C46U | 0.739
C5A C27U G38A | 0.565
C5A C27U G39A A40G | 0.577
C5A C27U G39C C49U | 0.526
C5A C27U G39C C49U C55U | ≤ 0.5
C5A C29A | 0.612
C5A C29A A45U C62G C66G | ≤ 0.5
C5A C29A A57G | ≤ 0.5
C5A C29A C34G | ≤ 0.5
C5A C29G A36U A43G | ≤ 0.5
C5A C29G G41A A43U | 0.659
C5A C29U A36U C66U G67A | ≤ 0.5
C5A C30A | 0.767
C5A C30A A36U G41C G51C | 0.65
C5A C30A A57G | 0.565
C5A C30A C31G A37U C55U A57C C61A | 0.55
C5A C30G | 0.608
C5A C30G A43C | ≤ 0.5
C5A C30G C31G A65C | ≤ 0.5
C5A C30G C31G U32C G63A | ≤ 0.5
C5A C30U C62G G68A | ≤ 0.5
C5A C30U G68A | ≤ 0.5
C5A C30U U35A A42G C61U G63A | 0.538
C5A C30U U54A | 0.537

Variant | yeast fitness
C5A C30U U59C C62A | ≤ 0.5
C5A C31A C46A G50C | ≤ 0.5
C5A C31A C46G | ≤ 0.5
C5A C31G A37G | 0.538
C5A C31G A37G U59A A70C | ≤ 0.5
C5A C31G A42G | ≤ 0.5
C5A C31G C46A | 0.54
C5A C31G G51A | 0.577
C5A C31G G56C G58C G63A | ≤ 0.5
C5A C31U A40G C49U A70U | ≤ 0.5
C5A C31U C34U C60G G63A | ≤ 0.5
C5A C31U C55U | 0.6
C5A C31U G51C | 0.807
C5A C31U G58C U64C A70G | 0.576
C5A C31U G68A | 0.639
C5A C31U U35C A69U | 0.539
C5A C31U U35C G50A | 0.565
C5A C33A A65U | ≤ 0.5
C5A C33G A40G | 0.521
C5A C33G A42C | ≤ 0.5
C5A C33G A65U | ≤ 0.5
C5A C33G C34A A40C | 0.567
C5A C33U C61U | ≤ 0.5
C5A C33U C62A | 0.542

Variant | yeast fitness
C5A C33U G50A G52C A65C | ≤ 0.5
C5A C33U G56A | ≤ 0.5
C5A C33U U53C | ≤ 0.5
C5A C34A | 0.606
C5A C34A A40U A43G C62U | ≤ 0.5
C5A C34A A43C A45C C46U | 0.593
C5A C34A C46U | 0.553
C5A C34A G68C | ≤ 0.5
C5A C34G | 0.589
C5A C34G A37G | ≤ 0.5
C5A C34G A43C | ≤ 0.5
C5A C34G G58A G67A | ≤ 0.5
C5A C34G U53A | ≤ 0.5
C5A C34U A36C A40C | ≤ 0.5
C5A C34U A36C A40C C55A C66U | ≤ 0.5
C5A C34U A40G | 0.727
C5A C34U C61G | ≤ 0.5
C5A C46A A69U | 0.738
C5A C46A G56C | ≤ 0.5
C5A C46A G56C A70G | ≤ 0.5
C5A C46U C55U | 0.763
C5A C49A U53G | ≤ 0.5
C5A C49U A65C | 0.614
C5A C49U A65U G67C | ≤ 0.5

Variant | yeast fitness
C5A C55A | 0.655
C5A C55A G56C | ≤ 0.5
C5A C55U | 0.707
C5A C55U G63A G67C | ≤ 0.5
C5A C60G G67A | ≤ 0.5
C5A C60U C66U | ≤ 0.5
C5A C61U | 0.966
C5A C62A | 0.743
C5A C62G | 0.778
C5A C62U A69C | 0.738
C5A C62U A70C | 0.616
C5A C62U C66G | ≤ 0.5
C5A C66A | 0.679
C5A C66U | 0.857
C5A G6A | 0.808
C5A G6A U7A A43U G44A C46A G63A G68C A69G | 0.532
C5A G6C A37G G52A C55G | ≤ 0.5
C5A G6C C11G C22U C46U G56A | ≤ 0.5
C5A G6C G68U | ≤ 0.5
C5A G9A | 0.975
C5A G9A C29U | 0.547
C5A G9A U32C | 0.602
C5A G9C | 0.627
C5A G9C A21U | ≤ 0.5

Variant | yeast fitness
C5A G9C A21U A69C | ≤ 0.5
C5A G9C A36U G50A | 0.536
C5A G9C A42C C49G G68A | ≤ 0.5
C5A G9C C27A C30U A65G | ≤ 0.5
C5A G9C U47G G68U | ≤ 0.5
C5A G10A C49A | ≤ 0.5
C5A G10A G39A U53G | ≤ 0.5
C5A G10C A43G G58C C66G | ≤ 0.5
C5A G10C G12A G23A U64A | ≤ 0.5
C5A G10C G17A A40U U54A | ≤ 0.5
C5A G10C G17A A40U U64C | 0.582
C5A G10C U19C C24G | ≤ 0.5
C5A G10C U26C | 0.518
C5A G10C U26C G39C C61U | ≤ 0.5
C5A G10C U26C G51A | ≤ 0.5
C5A G12A | 0.788
C5A G12A A45G | 0.551
C5A G12A A45G G67A | ≤ 0.5
C5A G12A C24U C29U C30A | ≤ 0.5
C5A G12A C29A G68C | 0.689
C5A G12A C33G | 0.646
C5A G12A C33G A57U | ≤ 0.5
C5A G12A C60G | ≤ 0.5
C5A G12A G18A A69C | ≤ 0.5

Variant | yeast fitness
C5A G12A G50C | ≤ 0.5
C5A G12A U35A A42G A65C C66A | 0.6
C5A G12A U35A A42G A65U | ≤ 0.5
C5A G12A U35G A69C | ≤ 0.5
C5A G12A U47A | ≤ 0.5
C5A G12C C34U A37G | 0.562
C5A G12C U47C | ≤ 0.5
C5A G17A | 0.851
C5A G17A A42G | 0.555
C5A G17A A42G G56A | ≤ 0.5
C5A G17A A42G U64A | 0.606
C5A G17A C24U A36C | 0.538
C5A G17A C49G | 0.532
C5A G17A G18A G25A C55A | 0.552
C5A G17A G67C | 0.662
C5A G17C | 0.652
C5A G17C A57C A70U | ≤ 0.5
C5A G17C A57G C66U | ≤ 0.5
C5A G17C A57U | ≤ 0.5
C5A G17C A70C | ≤ 0.5
C5A G17C C27U A57C | ≤ 0.5
C5A G17C C30A A65C | ≤ 0.5
C5A G17C C46G C55U | ≤ 0.5
